Results published in ChEMBL document CHEMBL4270642, “Boronic ester-linked macrocyclic lipopeptides as serine protease inhibitors targeting Escherichia coli type I signal peptidase” (Eur J Med Chem, 2018).
In brackets after ≈: the same amount, converted by molar mass.

Assays:
[1] = target: Signal peptidase I (Escherichia coli K-12) (UniProt P00803); assay: Inhibition of Escherichia coli type 1 signal peptidase lepB assessed as residual activity at 10 uM preincubated for 10 mins followed by Dabcyl-VGGTATAYGAFSRPGLE-(EDANS)-OH substrate addition measured after 2 hrs by FRET based assay (reference value: 100%)
Procedure, shortened: (§1)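 EcLepB (about 50 nM estimated) preincubated 10 min with compound. Reaction started with Dabcyl/EDANS FRET peptide at 8 µM final (Km 20 µM). Fluorescence followed continuously at 535 nm, 22 °C, for 2 h. Cleavage rates plotted against inhibitor concentration; IC50 from non-linear regression of sigmoidal dose-response curves.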

[2] = target: Signal peptidase I (Escherichia coli K-12) (UniProt P00803); assay: Inhibition of Escherichia coli type 1 signal peptidase lepB assessed as residual activity at 2.5 uM preincubated for 10 mins followed by Dabcyl-VGGTATAYGAFSRPGLE-(EDANS)-OH substrate addition measured after 2 hrs by FRET based assay (reference value: 100%); procedure, shortened: as §1
Escherichia coli [3] = assay: Antibacterial activity against tolC deficient Escherichia coli CH3130 after 16 to 20 hrs by broth microdilution method; type: functional
Procedure, shortened: (§2)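 Broth microdilution in cation-adjusted Mueller-Hinton II per EUCAST/CLSI; two-fold compound series 64 down to 0.25 µg/mL final. Inoculum from fresh colonies (non-selective agar, 18-24 h, 35 ± 2 °C), adjusted to 0.5 McFarland, diluted to about 5 × 10^5 CFU/mL final. Static incubation 16-20 h at 35 ± 2 °C; MIC read visually as complete growth inhibition against medium-only wells.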

[4] = target: Signal peptidase I (Escherichia coli K-12) (UniProt P00803); assay: Inhibition of Escherichia coli type 1 signal peptidase lepB assessed as residual activity at 0.625 uM preincubated for 10 mins followed by Dabcyl-VGGTATAYGAFSRPGLE-(EDANS)-OH substrate addition measured after 2 hrs by FRET based assay (reference value: 100%); procedure, shortened: as §1
Escherichia coli [5] = assay: Antibacterial activity against Escherichia coli ATCC 25922 after 16 to 20 hrs by broth microdilution method; type: functional; procedure, shortened: as §2
[6] = Hemolytic activity in human RBC at 100 uM after 45 mins by spectrophotometric method relative to control; type: ADME, cell-based, Erythrocyte; conditions: red blood cells (erythrocytes), read-out: Activity
Procedure, shortened: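 Heparinized human blood; red cells washed three times in Tyrode buffer pH 7.4. Compound at 100 µM final with 1% DMSO and 50% RBC, shaken (250 rpm) 45 min at 37 °C. Cells pelleted (1000 × g, 10 min); supernatant haemoglobin at 540 nm. Percent lysis relative to buffer-only and 2% Triton X-100 controls.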

Klebsiella pneumoniae = assay: Antibacterial activity against Klebsiella pneumoniae ATCC 13883 after 16 to 20 hrs by broth microdilution method; type: functional; procedure, shortened: as §2
[7] = target: Signal peptidase I (Escherichia coli K-12) (UniProt P00803); assay: Inhibition of Escherichia coli type 1 signal peptidase lepB assessed as residual activity at 0.0012 uM preincubated for 10 mins followed by Dabcyl-VGGTATAYGAFSRPGLE-(EDANS)-OH substrate addition measured after 2 hrs by FRET based assay (reference value: 100%); procedure, shortened: as §1
[8] = target: Signal peptidase I (Escherichia coli K-12) (UniProt P00803); assay: Inhibition of Escherichia coli type 1 signal peptidase lepB assessed as residual activity at 0.1563 uM preincubated for 10 mins followed by Dabcyl-VGGTATAYGAFSRPGLE-(EDANS)-OH substrate addition measured after 2 hrs by FRET based assay (reference value: 100%); procedure, shortened: as §1
Pseudomonas aeruginosa [9] = assay: Antibacterial activity against Pseudomonas aeruginosa PAO1 after 16 to 20 hrs by broth microdilution method; type: functional; procedure, shortened: as §2
[10] = target: Signal peptidase I (Escherichia coli K-12) (UniProt P00803); assay: Inhibition of Escherichia coli type 1 signal peptidase lepB assessed as residual activity at 0.0098 uM preincubated for 10 mins followed by Dabcyl-VGGTATAYGAFSRPGLE-(EDANS)-OH substrate addition measured after 2 hrs by FRET based assay (reference value: 100%); procedure, shortened: as §1
HepG2 = assay: Cytotoxicity against human HepG2 cells after 72 hrs by FMSA; type: cell-based; conditions: HepG2, 72 h
Procedure, shortened: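 HepG2 (ATCC) grown in EMEM with 10% FBS, pen/strep, 2 mM L-glutamine, used up to 20 passages. Seeded at 1000 cells/well, cultured overnight, then dosed acoustically from DMSO stocks. Eight two-fold dilutions in duplicate from top 64 or 32 µM; 72 h at 37 °C, 5% CO2. Fluorescein diacetate hydrolysis read at ex 485/em 530 nm; IC50 by non-linear regression.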

[11] = target: Signal peptidase I (Escherichia coli K-12) (UniProt P00803); assay: Inhibition of Escherichia coli type 1 signal peptidase lepB assessed as residual activity at 0.0049 uM preincubated for 10 mins followed by Dabcyl-VGGTATAYGAFSRPGLE-(EDANS)-OH substrate addition measured after 2 hrs by FRET based assay (reference value: 100%); procedure, shortened: as §1
Acinetobacter baumannii = assay: Antibacterial activity against Acinetobacter baumannii ATCC 19606 after 16 to 20 hrs by broth microdilution method; type: functional; conditions: ATCC 19606 = CIP 70.34 = JCM 6841; procedure, shortened: as §2
[12] = target: Signal peptidase I (Escherichia coli K-12) (UniProt P00803); assay: Inhibition of Escherichia coli type 1 signal peptidase lepB assessed as residual activity at 1.25 uM preincubated for 10 mins followed by Dabcyl-VGGTATAYGAFSRPGLE-(EDANS)-OH substrate addition measured after 2 hrs by FRET based assay (reference value: 100%); procedure, shortened: as §1
Signal peptidase I = Signal peptidase I (Escherichia coli K-12, UniProt P00803); assay: Inhibition of Escherichia coli type 1 signal peptidase lepB preincubated for 10 mins followed by Dabcyl-VGGTATAYGAFSRPGLE-(EDANS)-OH substrate addition measured after 2 hrs by FRET based assay; procedure, shortened: as §1
[13] = target: Signal peptidase I (Escherichia coli K-12) (UniProt P00803); assay: Inhibition of Escherichia coli type 1 signal peptidase lepB assessed as residual activity at 0.0024 uM preincubated for 10 mins followed by Dabcyl-VGGTATAYGAFSRPGLE-(EDANS)-OH substrate addition measured after 2 hrs by FRET based assay (reference value: 100%); procedure, shortened: as §1
[14] = target: Signal peptidase I (Escherichia coli K-12) (UniProt P00803); assay: Inhibition of Escherichia coli type 1 signal peptidase lepB assessed as residual activity at 0.0195 uM preincubated for 10 mins followed by Dabcyl-VGGTATAYGAFSRPGLE-(EDANS)-OH substrate addition measured after 2 hrs by FRET based assay (reference value: 100%); procedure, shortened: as §1
[15] = target: Signal peptidase I (Escherichia coli K-12) (UniProt P00803); assay: Inhibition of Escherichia coli type 1 signal peptidase lepB assessed as residual activity at 0.0391 uM preincubated for 10 mins followed by Dabcyl-VGGTATAYGAFSRPGLE-(EDANS)-OH substrate addition measured after 2 hrs by FRET based assay (reference value: 100%); procedure, shortened: as §1
Escherichia coli [16] = assay: Antibacterial activity against Escherichia coli D22 CGSG 5163 harboring Ips mutant after 16 to 20 hrs by broth microdilution method; type: functional
Procedure, shortened: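 Broth microdilution in cation-adjusted Mueller-Hinton II broth, following EUCAST and CLSI guidelines. Two-fold series at final concentrations 64 down to 0.25 µg/mL, with medium-only and growth controls. Inoculum from fresh colonies (18-24 h, 35 °C ± 2 °C) adjusted to 0.5 McFarland, final ≈5 × 10^5 CFU/mL. Plates incubated unshaken 16-20 h at 35 °C ± 2 °C. MIC read visually as complete inhibition of growth.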

[17] = target: Signal peptidase I (Escherichia coli K-12) (UniProt P00803); assay: Inhibition of Escherichia coli type 1 signal peptidase lepB assessed as residual activity at 5 uM preincubated for 10 mins followed by Dabcyl-VGGTATAYGAFSRPGLE-(EDANS)-OH substrate addition measured after 2 hrs by FRET based assay (reference value: 100%); procedure, shortened: as §1
Staphylococcus aureus = assay: Antibacterial activity against Staphylococcus aureus ATCC 29213 after 16 to 20 hrs by broth microdilution method; type: functional; procedure, shortened: as §2
[18] = target: Signal peptidase I (Escherichia coli K-12) (UniProt P00803); assay: Inhibition of Escherichia coli type 1 signal peptidase lepB assessed as residual activity at 0.3125 uM preincubated for 10 mins followed by Dabcyl-VGGTATAYGAFSRPGLE-(EDANS)-OH substrate addition measured after 2 hrs by FRET based assay (reference value: 100%); procedure, shortened: as §1
[19] = target: Signal peptidase I (Escherichia coli K-12) (UniProt P00803); assay: Inhibition of Escherichia coli type 1 signal peptidase lepB assessed as residual activity at 0.0781 uM preincubated for 10 mins followed by Dabcyl-VGGTATAYGAFSRPGLE-(EDANS)-OH substrate addition measured after 2 hrs by FRET based assay (reference value: 100%); procedure, shortened: as §1
Pseudomonas aeruginosa [20] = assay: Antibacterial activity against efflux defective Pseudomonas aeruginosa PAO750 after 16 to 20 hrs by broth microdilution method; type: functional; procedure, shortened: as §2

Signal peptidase I, sequence (P00803 whole entry): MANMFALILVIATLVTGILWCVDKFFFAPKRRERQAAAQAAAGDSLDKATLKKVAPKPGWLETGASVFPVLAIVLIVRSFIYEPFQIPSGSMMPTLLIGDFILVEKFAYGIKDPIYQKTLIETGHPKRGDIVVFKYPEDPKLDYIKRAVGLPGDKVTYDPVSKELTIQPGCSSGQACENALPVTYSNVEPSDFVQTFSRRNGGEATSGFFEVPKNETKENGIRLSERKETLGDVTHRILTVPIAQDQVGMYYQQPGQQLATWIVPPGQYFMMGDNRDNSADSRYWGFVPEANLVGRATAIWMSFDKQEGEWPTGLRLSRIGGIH
Signal peptidase I (Escherichia coli K-12), sequence (P00803 whole entry): as above

| Structure (SMILES) | Activity [1] [%] | Activity [2] [%] | MIC (Escherichia coli [3]) [µg/mL] | Activity [4] [%] | MIC (Escherichia coli [5]) [µg/mL] | hemolysis at 0.75 h, 100 µM [6] [%] | MIC (Klebsiella pneumoniae) [µg/mL] | Activity [7] [%] | Activity [8] [%] | MIC (Pseudomonas aeruginosa [9]) [µg/mL] | Activity [10] [%] | IC50 (HepG2) [µM] | Activity [11] [%] | MIC (Acinetobacter baumannii) [µg/mL] | Activity [12] [%] | IC50 (Signal peptidase I) [µM] | Activity [13] [%] | Activity [14] [%] | Activity [15] [%] | MIC (Escherichia coli [16]) [µg/mL] | further results |
| --- | --- | --- | --- | --- | --- | --- | --- | --- | --- | --- | --- | --- | --- | --- | --- | --- | --- | --- | --- | --- | --- |
| C[C@@H]1NC(=O)[C@@H](NC(=O)[C@H](C)NC(=O)[C@@H](NC(=O)[C@H](CCCN)NC(=O)C#Cc2ccc(-c3ccccc3)cc2)[C@@H](C)O)Cc2cn(nn2)CCO[C@@H]2C[C@@H]3OB1O[C@@H]3C2 | 6.8 | 17.8 | > 64 | 25.8 | > 64 | 0.01 | > 64 | 103 | 58.2 | > 64 | 99 | 28.2 | 97.1 | > 64 | 22.5 | 0.227 | 106 | 98.2 | 89.3 | > 64 | Activity [17]: 13.5%; MIC (Staphylococcus aureus): 32 µg/mL (≈ 38.8 µM); Activity [18]: 30%; Activity [19]: 73.1%; MIC (Pseudomonas aeruginosa [20]): > 64 µg/mL |
| CCCCCCc1ccc(-n2cc(C(=O)N[C@@H](CCCN)C(=O)N[C@H](C(=O)N[C@@H](C)C(=O)N[C@H]3Cc4cn(nn4)CCO[C@@H]4C[C@@H]5OB(O[C@@H]5C4)[C@H](C)NC3=O)[C@@H](C)O)ccc2=O)cc1 | 17 | 17.3 | > 64 | 32.6 | > 64 | 0.03 | > 64 | 109 | 90 | > 64 | 98.8 | > 64 | 101 | > 64 | 24.3 | 0.495 | 101 | 111 | 98.3 | > 64 | Activity [17]: 15.8%; MIC (Staphylococcus aureus): 64 µg/mL (≈ 70.9 µM); Activity [18]: 59.3%; Activity [19]: 95.3%; MIC (Pseudomonas aeruginosa [20]): > 64 µg/mL |
| C[C@@H]1NC(=O)[C@@H](NC(=O)[C@H](C)NC(=O)[C@@H](NC(=O)[C@H](CCCN)NC(=O)c2ccc(=O)n(-c3ccccc3)c2)[C@@H](C)O)Cc2cn(nn2)CCO[C@@H]2C[C@@H]3OB1O[C@@H]3C2 | 10.4 | 42.8 | > 64 | 66.9 | > 64 | 0.04 | > 64 | 84.6 | 105 | > 64 | 101 | > 64 | 97.5 | > 64 | 62.1 | 1.66 | 82.4 | 104 | 91.6 | > 64 | Activity [17]: 26.8%; MIC (Staphylococcus aureus): > 64 µg/mL; Activity [18]: 69.5%; Activity [19]: 100%; MIC (Pseudomonas aeruginosa [20]): > 64 µg/mL |
